Data from ChEMBL document CHEMBL1147008, “Design, synthesis, and biological activities of madindoline analogues” (2006).

Tested on: 7TDI
Test: Inhibition of IL6-dependent growth of 7TDI cells at 10 uM relative to madindoline A
Type: functional, Mus musculus
Procedure, shortened: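 IL-6-dependent 7TDI cell line; growth inhibition measured with each analogue present at 10 μM. Values expressed against the natural compound.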

| SMILES | Activity |
| --- | --- |
| CC1=C(C)C(=O)C(C)(CN2c3ccccc3[C@]3(O)CCO[C@H]23)C1=O | 0 |
| CCCCCCCCCC1=C(C)C(=O)[C@](C)(CN2c3ccccc3[C@]3(O)CCO[C@H]23)C1=O | 3.9 |
| CC1=C(Cc2ccccc2)C(=O)[C@@](C)(CN2c3ccccc3[C@]3(O)CCO[C@H]23)C1=O | 0.9 |
| CCCCC1=C(C)C(=O)[C@@](C)(CN2c3ccccc3[C@]3(OC(=O)c4ccccc4)CCO[C@H]23)C1=O | 2.6 |
| CCCCCC(=O)O[C@@]12CCO[C@@H]1N(C[C@]1(C)C(=O)C(C)=C(CCCC)C1=O)c1ccccc12 | 2.6 |
| CC1=C(C)C(=O)CC1=O | 0 |
| O[C@@]12CCO[C@@H]1Nc1ccccc12 | 0 |
| CCCCC1=C(C)C(=O)[C@@](C)(CN2c3ccc(Cl)cc3[C@]3(O)CCO[C@H]23)C1=O | 0.8 |
| CCCCCCCCCCCCCCCCCCCCCC1=C(C)C(=O)[C@](C)(CN2c3ccccc3[C@]3(O)CCO[C@H]23)C1=O | 0 |
| CCCCC1=C(C)C(=O)[C@@](C)(CN2c3ccccc3[C@@]3(O)CCO[C@@H]23)C1=O | 0 |
| CCCCCCCC1=C(C)C(=O)[C@](C)(CN2c3ccccc3[C@]3(O)CCO[C@H]23)C1=O | 3.2 |
| CCCCC1=C(C)C(=O)[C@@](C)(CN2c3ccc(Br)cc3[C@]3(O)CCO[C@H]23)C1=O | 2.8 |
| CCCCC1=C(C)C(=O)[C@@](C)(Cn2cc(CCO)c3ccccc32)C1=O | 0.9 |
| CCCCCCCCCCCC1=C(C)C(=O)[C@](C)(CN2c3ccccc3[C@]3(O)CCO[C@H]23)C1=O | 3.4 |
| CCC1=C(C)C(=O)[C@](C)(CN2c3ccccc3[C@]3(O)CCO[C@H]23)C1=O | 0 |
| CCCCC1=C(C)C(=O)[C@@](C)(CN2c3ccccc3[C@]3(O)CCO[C@H]23)C1=O | 1 |
| CCCCC1=C(C)C(=O)[C@@](C)(CN2c3ccc(I)cc3[C@]3(O)CCO[C@H]23)C1=O | 2.8 |
| CCCCCCCCCC(=O)O[C@@]12CCO[C@@H]1N(C[C@]1(C)C(=O)C(C)=C(CCCC)C1=O)c1ccccc12 | 0 |
| CCCCC1=C(C)C(=O)[C@@](C)(CN2c3ccccc3[C@]3(OC(C)=O)CCO[C@H]23)C1=O | 1.2 |
